According to ChEMBL document CHEMBL1156240, “Papyriferic acid derivatives as reversal agents of multidrug resistance in cancer cells” (Bioorg Med Chem, 2010):
pIC50: −log10 of the molar value.

Columns and labels:
KB = experiment: Cytotoxicity against human KB cells after 48 hrs by MTT assay; assay type: functional, cell-based
[1] = Cytotoxicity against human multidrug-resistant KB-C2 cells after 48 hrs by MTT assay; assay type: functional, cell-based; conditions: KB-C2, 48 h
Method in brief: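 Seeded 5 × 10³ cells/well, preincubated 24 h, then compounds at 2, 10, 50, 100 µg/mL in medium (0.5% DMSO final) for 48 h. MTT 0.5 mg/mL for 4 h, formazan dissolved in DMSO, OD 540 nm; IC50 relative to vehicle controls.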

KB-C2 [2] = experiment: Inhibition of P-gp-mediated multidrug-resistance in human KB-C2 cells assessed as increase in colchicine-induced cytotoxicity at 1 ug/ml after 48 hrs by MTT assay; assay type: cell-based
KB-C2 [3] = experiment: Inhibition of P-gp-mediated multidrug-resistance in human KB-C2 cells assessed as increase in colchicine-induced cytotoxicity at 5 ug/ml after 48 hrs by MTT assay; assay type: cell-based

Compound | pIC50 (KB) | pIC50 [1] | fold change (FC) (KB-C2 [2]) | fold change (FC) (KB-C2 [3])
CC(=O)O[C@@H]1C[C@@H]2[C@@]3(C)CC[C@@H](OC(=O)CC(=O)N(C)C)C(C)(C)[C@@H]3CC[C@@]2(C)[C@]2(C)CC[C@H]([C@]3(C)CC[C@H](C(C)(C)O)O3)[C@@H]12 | 4.60 | 4.55 | 2.4 | 87.5
CC(=O)O[C@@H]1C[C@@H]2[C@@]3(C)CC[C@@H](OC(=O)CC(N)=O)C(C)(C)[C@@H]3CC[C@@]2(C)[C@]2(C)CC[C@H]([C@]3(C)CC[C@H](C(C)(C)O)O3)[C@@H]12 | 4.41 | 4.36 | 2.1 | 49.3
COC(=O)CC(=O)O[C@@H]1CC[C@]2(C)[C@H]3C[C@@H](OC(C)=O)[C@@H]4[C@@H]([C@]5(C)CC[C@H](C(C)(C)O)O5)CC[C@@]4(C)[C@]3(C)CC[C@H]2C1(C)C [METHYL PAPYRIFERATE] | 4.57 | 4.49 | 1.5 | 51.6
CC(=O)O[C@@H]1C[C@@H]2[C@@]3(C)CC[C@@H](OC(=O)CC(=O)N4CCOCC4)C(C)(C)[C@@H]3CC[C@@]2(C)[C@]2(C)CC[C@H]([C@]3(C)CC[C@H](C(C)(C)O)O3)[C@@H]12 | 4.51 | 4.56 | 17.4 | 185
CCNC(=O)CC(=O)O[C@@H]1CC[C@]2(C)[C@H]3C[C@@H](OC(C)=O)[C@@H]4[C@@H]([C@]5(C)CC[C@H](C(C)(C)O)O5)CC[C@@]4(C)[C@]3(C)CC[C@H]2C1(C)C | 4.40 | 4.36 | 2.6 | 53.9
CCCNC(=O)CC(=O)O[C@@H]1CC[C@]2(C)[C@H]3C[C@@H](OC(C)=O)[C@@H]4[C@@H]([C@]5(C)CC[C@H](C(C)(C)OC(=O)C(=O)NCCC)O5)CC[C@@]4(C)[C@]3(C)CC[C@H]2C1(C)C | 4.61 | 4.58 | 1.2 | 68.8
CNC(=O)CC(=O)O[C@@H]1CC[C@]2(C)[C@H]3C[C@@H](OC(C)=O)[C@@H]4[C@@H]([C@]5(C)CC[C@H](C(C)(C)O)O5)CC[C@@]4(C)[C@]3(C)CC[C@H]2C1(C)C | 4.39 | 4.37 | 4.7 | 74.4
COC(=O)CC(=O)O[C@@H]1CC[C@]2(C)[C@H]3CC[C@@H]4[C@@H]([C@]5(C)CC[C@H](C(C)(C)O)O5)CC[C@@]4(C)[C@]3(C)CC[C@H]2C1(C)C | 4.34 | 4.25 | 1.1 | 14.8
CC(=O)O[C@@H]1C[C@@H]2[C@@]3(C)CC[C@@H](OC(=O)CC(=O)NC(C)(C)C)C(C)(C)[C@@H]3CC[C@@]2(C)[C@]2(C)CC[C@H]([C@]3(C)CC[C@H](C(C)(C)O)O3)[C@@H]12 | 4.39 | 4.32 | 1.1 | 9.8
